How the values were obtained:
Format in all cases: ADME
Cytochrome P450 3A5 = Cytochrome P450 3A5 (Homo sapiens, UniProt P20815); test: Drug metabolism assessed as human recombinant CYP3A5 in presence of human P450 oxidoreductase and b5-mediated 1-((3S)-1-(1-methyl-3-(1-methyl-5-p-tolyl-1H-pyrazol-4-yl)-1H-pyrazolo[3,4-d]pyrimidin-4-yl)pyrrolidin-3-yl)-2,3,4,5-tetrahydropyridinium formation at 10 uM by HPLC-MS analysis in presence of NADPH; conditions: recombinant enzyme
How it was run: (§1)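 Recombinant CYP3A4 or CYP3A5 (50 pmol/ml final) added, without preincubation, to 10 µM CYP3cide with NADPH (final 1 mM) in 100 mM phosphate pH 7.4. Trapping incubations also held 200 µM KCN or 5 mM GSH (final). Incubated 1 h at 37°C, quenched with acetonitrile, dried, reconstituted. Metabolites analysed by LC/Orbitrap ESI-MS.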

Cytochrome P450 3A4 = Cytochrome P450 3A4 (Homo sapiens, UniProt P08684); test: Drug metabolism assessed as human recombinant CYP3A4 in presence of human P450 oxidoreductase and b5-mediated (4-(1-methyl-4-((S)-3-(piperidin-1-yl)pyrrolidin-1-yl)-1H-pyrazolo[3,4-d]pyrimidin-3-yl)-5-p-tolyl-1H-pyrazol-1-yl)methanol formation at 10 uM by HPLC-MS analysis in presence of NADPH; conditions: recombinant enzyme; how it was run: as §1
Cytochrome P450 3A4, sequence (P08684 whole entry): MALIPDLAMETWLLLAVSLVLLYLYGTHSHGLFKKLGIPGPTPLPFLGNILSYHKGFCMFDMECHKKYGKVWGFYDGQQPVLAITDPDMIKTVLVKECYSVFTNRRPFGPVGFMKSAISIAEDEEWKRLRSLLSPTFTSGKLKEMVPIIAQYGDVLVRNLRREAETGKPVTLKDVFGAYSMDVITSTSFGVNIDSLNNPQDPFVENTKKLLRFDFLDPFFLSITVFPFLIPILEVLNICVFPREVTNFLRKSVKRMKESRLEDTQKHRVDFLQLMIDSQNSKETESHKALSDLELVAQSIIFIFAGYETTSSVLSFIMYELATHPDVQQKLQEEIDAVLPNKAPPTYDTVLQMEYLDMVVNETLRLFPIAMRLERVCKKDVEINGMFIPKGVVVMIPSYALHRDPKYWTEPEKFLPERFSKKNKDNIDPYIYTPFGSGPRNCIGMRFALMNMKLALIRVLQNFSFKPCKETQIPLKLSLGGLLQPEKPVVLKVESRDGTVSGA

Cytochrome P450 2C9 = Cytochrome P450 2C9 (Homo sapiens, UniProt P11712); test: Reversible inhibition of human CYP2C9 diclofenac 4'-hydroxylase activity
Cytochrome P450 2C9, sequence (P11712 whole entry, canonical isoform): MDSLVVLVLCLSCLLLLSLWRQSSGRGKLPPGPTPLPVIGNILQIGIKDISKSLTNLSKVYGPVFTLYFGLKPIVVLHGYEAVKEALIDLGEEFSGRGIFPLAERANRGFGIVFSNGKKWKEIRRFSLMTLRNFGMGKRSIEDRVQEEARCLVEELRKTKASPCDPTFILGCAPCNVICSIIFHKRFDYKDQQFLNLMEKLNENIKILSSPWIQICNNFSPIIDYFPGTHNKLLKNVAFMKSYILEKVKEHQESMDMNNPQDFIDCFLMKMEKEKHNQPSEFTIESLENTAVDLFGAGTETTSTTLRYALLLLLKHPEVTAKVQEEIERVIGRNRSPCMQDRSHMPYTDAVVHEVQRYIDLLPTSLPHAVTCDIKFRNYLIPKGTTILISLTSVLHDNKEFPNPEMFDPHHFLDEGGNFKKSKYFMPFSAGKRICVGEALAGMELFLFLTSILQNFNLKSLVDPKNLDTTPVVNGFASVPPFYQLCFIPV
How it was run: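 Reversible IC50 with pooled HLM or recombinant CYP3A7 (with POR and b5), protein 0.010–0.10 mg/ml depending on isoform. Probe substrate at its experimentally derived KM. Metabolite formation measured by LC/MS/MS. IC50 determinations run in duplicate.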

CYP3A = CYP3A (Homo sapiens, UniProt P08684+P20815+P24462+Q9HB55); test: Time dependent inhibition of human CYP3A midazolam 1'-hydroxylase activity assessed as decrease in enzyme activity at 1 uM preincubated for 30 mins by IC25-shift assay; conditions: probe midazolam (1'-hydroxylation)
How it was run: (§2)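 IC25-shift assay. Pooled HLMs or recombinant CYP3A4/3A5/3A7 were preincubated 30 min at 37°C with CYP3cide, with or without NADPH (1.3 mM) (N=2). Mixture diluted 10-fold into probe substrate (~KM) at 37°C. Metabolites analysed by LC/MS/MS. Readout: % decrease in activity vs control.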

CYP3A7 = CYP3A7 (Homo sapiens, UniProt P24462); test: Time dependent inhibition of midazolam 1'-hydroxylase activity of human recombinant CYP3A7 harboring human P450 oxidoreductase and b5 assessed as decrease in enzyme activity at 100 uM preincubated for 30 mins by IC25-shift assay; conditions: recombinant CYP3A7 with human P450 oxidoreductase and b5, probe midazolam (1'-hydroxylation); how it was run: as §2
CYP3A7, sequence (P24462 whole entry): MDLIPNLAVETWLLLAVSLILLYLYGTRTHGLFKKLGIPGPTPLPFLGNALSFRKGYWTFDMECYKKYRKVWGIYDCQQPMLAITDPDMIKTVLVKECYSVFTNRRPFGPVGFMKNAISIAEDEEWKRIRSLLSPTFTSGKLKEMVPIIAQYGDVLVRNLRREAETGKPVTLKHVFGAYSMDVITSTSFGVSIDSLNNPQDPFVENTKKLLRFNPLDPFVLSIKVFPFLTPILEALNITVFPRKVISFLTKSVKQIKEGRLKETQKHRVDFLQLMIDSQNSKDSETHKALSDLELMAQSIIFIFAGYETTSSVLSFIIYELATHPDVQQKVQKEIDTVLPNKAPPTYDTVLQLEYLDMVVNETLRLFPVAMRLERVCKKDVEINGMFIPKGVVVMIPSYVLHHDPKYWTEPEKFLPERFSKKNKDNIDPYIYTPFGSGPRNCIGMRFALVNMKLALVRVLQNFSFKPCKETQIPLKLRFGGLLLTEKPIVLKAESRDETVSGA

Cytochrome P450 3A5, sequence (P20815 whole entry): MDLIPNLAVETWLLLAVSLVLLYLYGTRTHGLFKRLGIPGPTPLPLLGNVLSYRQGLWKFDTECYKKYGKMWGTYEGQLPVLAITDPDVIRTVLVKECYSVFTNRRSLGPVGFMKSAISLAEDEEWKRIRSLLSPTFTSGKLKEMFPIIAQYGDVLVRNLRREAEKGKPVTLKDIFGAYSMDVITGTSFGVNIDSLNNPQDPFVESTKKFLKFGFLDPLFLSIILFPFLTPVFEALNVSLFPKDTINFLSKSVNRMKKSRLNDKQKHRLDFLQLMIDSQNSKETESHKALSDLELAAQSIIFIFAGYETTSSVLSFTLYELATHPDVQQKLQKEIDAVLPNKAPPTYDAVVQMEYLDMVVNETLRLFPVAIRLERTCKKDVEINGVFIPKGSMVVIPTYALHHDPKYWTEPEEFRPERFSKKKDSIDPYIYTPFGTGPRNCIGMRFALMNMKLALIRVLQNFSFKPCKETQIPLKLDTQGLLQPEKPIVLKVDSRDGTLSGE

For `Cc1ccc(-c2c(-c3nn(C)c4ncnc(N5CC[C@H](N6CCCCC6)C5)c34)cnn2C)cc1`, the Drug metabolism (Cytochrome P450 3A5) was “metabolite_detected”, the Drug metabolism (Cytochrome P450 3A4) was “metabolite_detected” and the IC50 (Cytochrome P450 2C9) was > 100 µM. It also gave an inhibition at 30 min, 1 µM (CYP3A) of 47% and an inhibition at 30 min, 100 µM (CYP3A7) of 15%.

From ChEMBL document CHEMBL3526089, “Selective mechanism-based inactivation of CYP3A4 by CYP3cide (PF-04981517) and its utility as an in vitro tool for delineating the relative roles of CYP3A4 versus CYP3A5 in the metabolism of drugs” (Drug Metab Dispos, 2012)
